Laboratory results reported in publication PMC10634246 (ACS Omega, 2023).

What was measured:
[1] = test system: SOD; assay: SOD activity in HUVEC; type: cell-based, human; settings: peptide 100 μM, 4 h, then Ang II 5 μM, 24 h; assay kit; n = 3
[2] = test system: p-eNOS; assay: Western blot, p-eNOS in HUVEC; type: cell-based, human; settings: peptide 100 μM, 4 h, then Ang II 5 μM, 24 h
How it was run: (§1)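 HUVECs at 5 × 10^6 cells/well, pretreated with 100 μM test peptide 4 h, then Ang II 5 μM 24 h. Lysed in ice-cold buffer 30 min, spun 12,000 × g 10 min, protein by BCA. Denatured 95 °C 10 min, 20–40 μg on 10% SDS-PAGE, PVDF transfer. Blocked in 5% BSA 1 h RT, primary antibody 4 °C overnight, secondary 1 h RT. Triplicate, mean ± SD.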

[3] = test system: eNOS; assay: Western blot, eNOS expression in HUVEC; type: cell-based, human; settings: peptide 100 μM, 4 h, then Ang II 5 μM, 24 h
How it was run: as §1

[4] = test system: ET-1; assay: Western blot, ET-1 expression in HUVEC; type: cell-based, human; settings: peptide 100 μM, 4 h, then Ang II 5 μM, 24 h
How it was run: as §1

[5] = test system: GSH-Px; assay: GSH-Px activity in HUVEC; type: cell-based, human; settings: peptide 100 μM, 4 h, then Ang II 5 μM, 24 h; assay kit; n = 3
[6] = test system: Nrf2; assay: Western blot, Nrf2 expression in HUVEC; type: cell-based, human; settings: peptide 100 μM, 4 h, then Ang II 5 μM, 24 h; for expression of Nrf2 protein: gray scale analysis of bands
How it was run: as §1

[7] = test system: CAT; assay: CAT activity in HUVEC; type: cell-based, human; settings: peptide 100 μM, 4 h, then Ang II 5 μM, 24 h; assay kit; n = 3
[8] = test system: HUVEC; assay: HUVEC morphology and cell number, inverted microscope; type: cell-based, human; settings: peptide 100 μM, 4 h, then Ang II 5 μM, 24 h; 200×
How it was run: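 HUVECs were suspended in fresh medium at a final 4 × 10^5 cells/well in 6-well plates and given 100 μM test peptide for 4 h. Medium was discarded, then 5 μM Ang II was added for 24 h. Cells were observed and photographed under an inverted microscope.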

[9] = test system: HUVEC; assay: NO level in HUVEC; type: cell-based, human; settings: peptide 100 μM, 4 h, then Ang II 5 μM, 24 h; for NO level: assay kit, n = 3
[10] = test system: HUVEC; assay: MDA content in HUVEC; type: cell-based, human; settings: 24 h, n = 3
[11] = test system: eNOS and ET-1; settings: cited from earlier work
[12] = test system: NQO1; assay: Western blot, NQO1 expression in HUVEC; type: cell-based, human; settings: peptide 100 μM, 4 h, then Ang II 5 μM, 24 h; gray scale analysis of bands
How it was run: as §1

[13] = test system: HepG2; settings: cited from earlier work
[14] = test system: HO-1; assay: Western blot, HO-1 expression in HUVEC; type: cell-based, human; settings: peptide 100 μM, 4 h, then Ang II 5 μM, 24 h; gray scale analysis of bands
How it was run: as §1

[15] = test system: HUVECs; settings: Ang II-stimulated HUVECs; cited from earlier work

Substance	SOD activity [1]	eNOS phosphorylation (p-eNOS) [2]	eNOS expression [3]	ET-1 expression [4]	GSH-Px activity [5]	expression of Nrf2 protein [6]	CAT activity [7]	HUVEC morphology [8]	number of cells [8]	NO level [9]	effect on eNOS and ET-1 levels [11]	NQO1 expression [12]	protection against hyperglycemia-induced HepG2 damage [13]	HO-1 expression [14]	also measured
Angiotensin II [Ang II, reference compound]	significantly reduced	obvious inhibition	obvious inhibition	increased	significantly reduced	significantly inhibited	significantly reduced	polygonal or round with the blurred cell boundaries	significantly reduced compared with the Con group	obvious inhibition	–	–	–	–	increase of MDA content compared to the Con group ([10]; Ang II 5 μM, compared to Con group): 200%
IPIPATKT	–	–	–	–	–	–	–	–	–	–	improvement effects	–	–	–	–
IVTNWDDMEK	–	–	–	–	–	–	–	–	–	–	improvement effects	–	–	–	–
KLHDEEVA [KA-8]	significantly reversed the decline	increased	increased	markedly blocked the Ang II-induced changes	significantly reversed the decline	reversed the inhibitory effect of Ang II	significantly reversed the decline	did not improve the number and morphology of cells as significantly as PG-8	did not improve the number and morphology of cells as significantly as PG-8	increased	–	increased	revealed the protective effects	increased	–
LSGYGP	–	–	–	–	–	–	–	–	–	–	improvement effects	–	–	–	protection against oxidative stress and endothelial injury [15]: revealed protective effects
PSRILYG [PG-7]	significantly rebounded to the levels in the Con group	increased	increased	markedly blocked the Ang II-induced changes	significantly rebounded to the levels in the Con group	reversed the inhibitory effect of Ang II	significantly rebounded to the levels in the Con group	–	significantly reversed	increased	–	increased	revealed the protective effects	higher than that in the KA-8 group	p-eNOS level higher than in the Ang II group ([2]; compared to Ang II group): more than 100%; eNOS level higher than in the Ang II group ([3]; compared to Ang II group): more than 100%; Nrf2 content higher than in the Con group ([6]; compared to Con group): about 50%; NO level higher than in the Ang II group ([9]; compared to Ang II group): more than 100%; level of intracellular MDA ([10]; peptide 100 μM, 4 h, then Ang II 5 μM, assay kit): decreased to that of the Con group
